Results taken from ChEMBL document CHEMBL1143889, “N-Phenyl and N-phenylalkyl-maleimides acting against Candida spp.: time-to-kill, stability, interaction with maleamic acids” (2008).
Values after ≈ are worked out from the molar mass of the structure shown. Active and inactive are the calls of the source. The calls are words filed in the database; no cut-off is given here.

How the values were obtained:
[1] = system: Candida parapsilosis; experiment: Antifungal activity against Candida parapsilosis C 124-2000 after 48 hrs by CLSI M27-A2 method; assay type: functional; details: Lodderomyces parapsilosis
How it was run: (§1)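 Broth microdilution per CLSI M27-A2 in RPMI-1640, with twofold dilutions giving final 250–0.98 µg/mL. The inoculum was modified to 1–5 × 10⁴ CFU/mL instead of 1–5 × 10³, with ketoconazole and amphotericin B as positive controls. MIC was the lowest concentration giving total growth inhibition, read visually. Strains were grown on Sabouraud-chloramphenicol agar for 24 h at 37 °C.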

[2] = system: Candida albicans; experiment: Antifungal activity against Candida albicans C 127-2000 after 48 hrs by CLSI M27-A2 method; assay type: functional; how it was run: as §1
[3] = system: Candida albicans; experiment: Antifungal activity against Candida albicans C 128-2000 after 48 hrs by CLSI M27-A2 method; assay type: functional; how it was run: as §1
[4] = system: Candida albicans; experiment: Antifungal activity against Candida albicans C 125-2000 after 48 hrs by CLSI M27-A2 method; assay type: functional; how it was run: as §1
[5] = system: Candida albicans; experiment: Antifungal activity against Candida albicans C 129-2000 after 48 hrs by CLSI M27-A2 method; assay type: functional; how it was run: as §1
[6] = system: Candida albicans; experiment: Antifungal activity against Candida albicans C 126-2000 after 48 hrs by CLSI M27-A2 method; assay type: functional; how it was run: as §1
[7] = system: Kluyveromyces marxianus; experiment: Antifungal activity against Candida kefyr C 123-2000 after 48 hrs by CLSI M27-A2 method; assay type: functional; how it was run: as §1
[8] = system: Nakaseomyces glabratus; experiment: Antifungal activity against Candida glabrata C 115-2000 after 48 hrs by CLSI M27-A2 method; assay type: functional; how it was run: as §1
[9] = system: Torulaspora delbrueckii; experiment: Antifungal activity against Candida coliculosa C 122-2000 after 48 hrs by CLSI M27-A2 method; assay type: functional; how it was run: as §1
[10] = system: Pichia kudriavzevii; experiment: Antifungal activity against Candida krusei C 117-2000 after 48 hrs by CLSI M27-A2 method; assay type: functional; how it was run: as §1
[11] = system: Candida albicans; experiment: Antifungal activity against Candida albicans ATCC 10231 after 48 hrs by CLSI M27-A2 method; assay type: functional; details: ATCC 10231, 48 h; how it was run: as §1
[12] = system: Candida albicans; experiment: Antifungal activity against Candida albicans C 130-2000 after 48 hrs by CLSI M27-A2 method; assay type: functional; how it was run: as §1
[13] = system: Candida tropicalis; experiment: Antifungal activity against Candida tropicalis C 137-1997 after 48 hrs by CLSI M27-A2 method; assay type: functional; how it was run: as §1
[14] = system: Clavispora lusitaniae; experiment: Antifungal activity against Candida lusitaniae C 131-2000 after 48 hrs by CLSI M27-A2 method; assay type: functional; how it was run: as §1
[15] = system: Candida albicans; experiment: Antifungal activity against Candida albicans ATCC 10231 pre-incubated for 1 day analysed after 24 hrs by CLSI M27-A2 method; assay type: functional
How it was run: (§2)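 Twofold maleimide dilutions (1000–0.98 µg/mL) in complete M27-A2 medium without inoculum were held at 37 °C, with one plate row filled on each of 7 consecutive days to give 0–7 days of pre-incubation. All wells were then inoculated with C. albicans ATCC 10231 at 1–5 × 10⁴ CFU/mL and incubated for 24 h at 37 °C. MIC was read per row, in duplicate.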

[16] = system: Candida albicans; experiment: Antifungal activity against Candida albicans ATCC 10231 preincubated for 7 days analysed after 24 hrs by CLSI M27-A2 method; assay type: functional; how it was run: as §2
[17] = system: Candida albicans; experiment: Antifungal activity against Candida albicans ATCC 10231 pre-incubated for 6 days analysed after 24 hrs by CLSI M27-A2 method; assay type: functional; how it was run: as §2
[18] = system: Candida albicans; experiment: Antifungal activity against Candida albicans ATCC 10231 pre-incubated for 5 days analysed after 24 hrs by CLSI M27-A2 method; assay type: functional; how it was run: as §2
[19] = system: Candida albicans; experiment: Antifungal activity against Candida albicans ATCC 10231 after 24 hrs by CLSI M27-A2 method; assay type: functional; details: ATCC 10231, 24 h; how it was run: as §1
[20] = system: Candida albicans; experiment: Antifungal activity against Candida albicans ATCC 10231 within 90 mins by time-to-kill study; assay type: functional, organism-based
How it was run: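 C. albicans ATCC 10231 (2–2.5 × 10⁴ CFU/mL) in 5 mL RPMI-1640 was exposed to 1× MFC of compound at 37 °C with agitation. 10 µL samples taken at 0, 30, 60, 90 and 120 min, and at 4, 8, 12 and 24 h, were plated on drug-free SDA and colonies counted after 24–48 h at 37 °C. Run in duplicate.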

[21] = system: Candida albicans; experiment: Antifungal activity against Candida albicans ATCC 10231 pre-incubated for 4 days analysed after 24 hrs by CLSI M27-A2 method; assay type: functional; how it was run: as §2
[22] = system: Candida albicans; experiment: Antifungal activity against Candida albicans ATCC 10231 pre-incubated for 2 days analysed after 24 hrs by CLSI M27-A2 method; assay type: functional; how it was run: as §2
[23] = system: Candida albicans; experiment: Antifungal activity against Candida albicans ATCC 10231 pre-incubated for 3 days analysed after 24 hrs by CLSI M27-A2 method; assay type: functional; how it was run: as §2

Row | Compound | MIC [1] [µg/mL] | MIC [2] [µg/mL] | MIC [3] [µg/mL] | MIC [4] [µg/mL] | MIC [5] [µg/mL] | MIC [6] [µg/mL] | MIC [7] [µg/mL] | MIC [8] [µg/mL] | MIC [9] [µg/mL] | MIC [10] [µg/mL] | MIC [11] [µg/mL] | MIC [12] [µg/mL] | MIC [13] [µg/mL] | MIC [14] [µg/mL] | MIC [15] [µg/mL] | MIC [16] [µg/mL] | MFC [1] [µg/mL] | MFC [2] [µg/mL] | MFC [3] [µg/mL] | MFC [4] [µg/mL] | further results
1 | O=C(O)/C=C\C(=O)NCc1ccccc1 | > 250 | > 250 | > 250 | > 250 | > 250 | > 250 | > 250 | > 250 | > 250 | > 250 | > 250 | > 250 | > 250 | > 250 | – | – | – | – | – | – | –
2 | O=C(O)/C=C\C(=O)Nc1ccccc1 | > 250 | > 250 | > 250 | > 250 | > 250 | > 250 | > 250 | > 250 | > 250 | > 250 | > 250 | > 250 | > 250 | > 250 | – | – | – | – | – | – | –
3 | CC(=O)N1CCN(c2ccc(OCC3COC(Cn4ccnc4)(c4ccc(Cl)cc4Cl)O3)cc2)CC1 (stereo not drawn) [KETOCONAZOLE] | 0.78 (≈ 1.47 µM) | 6.25 (≈ 11.8 µM) | 6.25 (≈ 11.8 µM) | 6.25 (≈ 11.8 µM) | 12.5 (≈ 23.5 µM) | 1.56 (≈ 2.94 µM) | 0.78 (≈ 1.47 µM) | 1.56 (≈ 2.94 µM) | 0.78 (≈ 1.47 µM) | 50 (≈ 94.1 µM) | 0.5 (≈ 0.941 µM) | 6.25 (≈ 11.8 µM) | 0.12 (≈ 0.226 µM) | 25 (≈ 47 µM) | – | – | – | – | – | – | –

Continued, in another order:

Row | MIC [1] [µg/mL] | MIC [2] [µg/mL] | MIC [3] [µg/mL] | MIC [4] [µg/mL] | MIC [5] [µg/mL] | MIC [6] [µg/mL] | MIC [7] [µg/mL] | MIC [8] [µg/mL] | MIC [9] [µg/mL] | MIC [10] [µg/mL] | MIC [11] [µg/mL] | MIC [12] [µg/mL] | MIC [13] [µg/mL] | MIC [14] [µg/mL] | MIC [15] [µg/mL] | MIC [16] [µg/mL] | Compound | MFC [1] [µg/mL] | MFC [2] [µg/mL] | MFC [3] [µg/mL] | MFC [4] [µg/mL] | further results
4 | 1.95 (≈ 8.5 µM) | 1.95 (≈ 8.5 µM) | 0.97 (≈ 4.23 µM) | 0.97 (≈ 4.23 µM) | 0.97 (≈ 4.23 µM) | 0.97 (≈ 4.23 µM) | 1.95 (≈ 8.5 µM) | 1.95 (≈ 8.5 µM) | 3.9 (≈ 17 µM) | 7.8 (≈ 34 µM) | 3.9 (≈ 17 µM) | 1.95 (≈ 8.5 µM) | 15.8 (≈ 68.7 µM) | 3.9 (≈ 17 µM) | 3.9 (≈ 17 µM) | 1000 (≈ 4360 µM) | O=C1C=CC(=O)N1CCCCc1ccccc1 | 7.8 (≈ 34 µM) | 3.9 (≈ 17 µM) | 1.95 (≈ 8.5 µM) | 1.95 (≈ 8.5 µM) | MIC [17]: 250 µg/mL (≈ 1090 µM); MFC [5]: 1.95 µg/mL (≈ 8.5 µM); MIC [18]: 125 µg/mL (≈ 545 µM); MFC [6]: 1.95 µg/mL (≈ 8.5 µM); MFC [7]: 7.81 µg/mL (≈ 34.1 µM); MFC [8]: 3.9 µg/mL (≈ 17 µM); MFC [9]: 3.9 µg/mL (≈ 17 µM); MIC [19]: 3.9 µg/mL (≈ 17 µM); Activity [20]: Active; MIC [21]: 31.2 µg/mL (≈ 136 µM); MFC [10]: 15.8 µg/mL (≈ 68.7 µM); MFC [11]: 7.8 µg/mL (≈ 34 µM); MFC [12]: 3.9 µg/mL (≈ 17 µM); MFC [13]: 32.2 µg/mL (≈ 141 µM); MFC [14]: 3.9 µg/mL (≈ 17 µM); MIC [22]: 3.9 µg/mL (≈ 17 µM); MIC [23]: 15.8 µg/mL (≈ 68.7 µM)
5 | 3.9 (≈ 18.1 µM) | 1.95 (≈ 9.06 µM) | 3.9 (≈ 18.1 µM) | 0.97 (≈ 4.51 µM) | 1.95 (≈ 9.06 µM) | 0.97 (≈ 4.51 µM) | 15.8 (≈ 73.2 µM) | 1.95 (≈ 9.06 µM) | 3.9 (≈ 18.1 µM) | 3.9 (≈ 18.1 µM) | 3.9 (≈ 18.1 µM) | 0.97 (≈ 4.51 µM) | 15.8 (≈ 73.2 µM) | 1.95 (≈ 9.06 µM) | 3.9 (≈ 18.1 µM) | 1000 (≈ 4650 µM) | O=C1C=CC(=O)N1CCCc1ccccc1 | 3.9 (≈ 18.1 µM) | 3.9 (≈ 18.1 µM) | 7.81 (≈ 36.3 µM) | 1.95 (≈ 9.06 µM) | MIC [17]: 125 µg/mL (≈ 581 µM); MFC [5]: 3.9 µg/mL (≈ 18.1 µM); MIC [18]: 62.5 µg/mL (≈ 290 µM); MFC [6]: 1.95 µg/mL (≈ 9.06 µM); MFC [7]: 7.81 µg/mL (≈ 36.3 µM); MFC [8]: 3.9 µg/mL (≈ 18.1 µM); MFC [9]: 32.2 µg/mL (≈ 150 µM); MIC [19]: 3.9 µg/mL (≈ 18.1 µM); Activity [20]: Active; MIC [21]: 15.8 µg/mL (≈ 73.2 µM); MFC [10]: 7.8 µg/mL (≈ 36.2 µM); MFC [11]: 7.8 µg/mL (≈ 36.2 µM); MFC [12]: 1.95 µg/mL (≈ 9.06 µM); MFC [13]: 32.2 µg/mL (≈ 150 µM); MFC [14]: 7.8 µg/mL (≈ 36.2 µM); MIC [22]: 3.9 µg/mL (≈ 18.1 µM); MIC [23]: 15.8 µg/mL (≈ 73.2 µM)
6 | 1.95 (≈ 10.4 µM) | 1.95 (≈ 10.4 µM) | 1.95 (≈ 10.4 µM) | 0.97 (≈ 5.18 µM) | 1.95 (≈ 10.4 µM) | 0.97 (≈ 5.18 µM) | 3.9 (≈ 20.8 µM) | 1.95 (≈ 10.4 µM) | 1.95 (≈ 10.4 µM) | 3.9 (≈ 20.8 µM) | 3.9 (≈ 20.8 µM) | 0.97 (≈ 5.18 µM) | 15.8 (≈ 84.1 µM) | 1.95 (≈ 10.4 µM) | 3.9 (≈ 20.8 µM) | 500 (≈ 2670 µM) | O=C1C=CC(=O)N1Cc1ccccc1 | 3.9 (≈ 20.8 µM) | 3.9 (≈ 20.8 µM) | 3.9 (≈ 20.8 µM) | 1.95 (≈ 10.4 µM) | MIC [17]: 250 µg/mL (≈ 1340 µM); MFC [5]: 3.9 µg/mL (≈ 20.8 µM); MIC [18]: 125 µg/mL (≈ 668 µM); MFC [6]: 3.9 µg/mL (≈ 20.8 µM); MFC [7]: 3.9 µg/mL (≈ 20.8 µM); MFC [8]: 1.95 µg/mL (≈ 10.4 µM); MFC [9]: 7.81 µg/mL (≈ 41.7 µM); MIC [19]: 3.9 µg/mL (≈ 20.8 µM); Activity [20]: Active; MIC [21]: 15.8 µg/mL (≈ 84.1 µM); MFC [10]: 3.9 µg/mL (≈ 20.8 µM); MFC [11]: 7.8 µg/mL (≈ 41.7 µM); MFC [12]: 1.95 µg/mL (≈ 10.4 µM); MFC [13]: 32.2 µg/mL (≈ 172 µM); MFC [14]: 3.9 µg/mL (≈ 20.8 µM); MIC [22]: 7.8 µg/mL (≈ 41.7 µM); MIC [23]: 7.8 µg/mL (≈ 41.7 µM)
